Source: PubChem BioAssay
The list is not random: actives were taken first. Their share in the collection is about 2.9%.
CaV13 FRET inh – Disruptors of the CACNA1D IQ motif to Ca2+-dependent inactivation inhibitor domain association, primary screening, Förster resonance energy transfer in intact living …; HEK cells, CFP/YFP FRET ICDI-IQ, plate reader, 10 min; percent FRET-ratio fall versus neutral wells; AID 743397; inhibition, % at 12.3 µM; 340,000 tested, 0.098% active;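 active = mean replicate inhibition of at least 30% and at least 1% of replicates passing that level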
ADAM10 inh – human ADAM10 inhibitors, primary screen, biochemical, QFRET, HTS. recombinant ADAM10, EDANS/DABCYL FRET peptide cleavage, 3 h. inhibition, % at 7 µM. Disintegrin and metalloproteinase domain-containing protein 10 (Homo sapiens), O14672. 370,000 tested, 0.62% active;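 active = inhibition above a per-campaign cutoff equal to the mean of compounds falling between control-based bounds plus 3 SD, cut at about 20% in these data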
ADAM17 inh – ADAM17 inhibitors, primary screen, biochemical, QFRET. 370,000 tested, 0.83% active. inhibition, % at 6.95 µM. AID 720648, 2013. recombinant ADAM17, EDANS/DABCYL FRET peptide cleavage. Disintegrin and metalloproteinase domain-containing protein 17 (Homo sapiens), P78536;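 active = inhibition above the mean of compounds lying between control limits plus 3 SD, set per campaign, cut at about 8.5% in these data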
FAS TE block – FAS thioesterase domain inhibitors, primary screen, biochemical, fluorescence intensity, uHTS; recombinant FAS-TE, OMFH fluorogenic substrate, fluorescence endpoint; inhibition, % at 15 µM; AID 602261, 2012; Fatty acid synthase (Homo sapiens), P49327; 360,000 tested, 0.67% active;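 active = compounds whose normalised, plate-corrected inhibition of enzyme fluorescence in the single-dose primary screen is 50% or more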
Arrestin-AP2 inh – inhibitors of beta-arrestin/AP2 binding, primary screen, biochemical, GPCR trafficking, flow cytometry. inhibition, % at 10 µM. 340,000 tested, 0.31% active. beta-arrestin 1 C-terminal peptide binding to AP2 beta2-adaptin appendage (human). AID 504490, 2011. FITC-arrestin peptide / GST-AP2 beads; AP2 beta2 appendage carries R879A mutation;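 active = inhibition above a set limit, near 3 SD of compounds lacking own fluorescence, cut at about 54% in these data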
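Measured by: flow cytometry, FL1 (488/535 nm); Material: AP2 appendage R879A on GSH beads; Evaluation: percent response; Timing: pre-incubation 12 min, peptide binding 1 h, room temperature; Also added: 50 nM FITC-arrestin peptide; Medium: PBS with 0.05% Tween 20 and 0.1% BSA.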
NRP1-CendR mod – modulators of CendR peptide binding to NRP-1, primary screen, biochemical, fluorescence polarization, uHTS. AID 602438, 2012. inhibition, % at 25 µM. FAM-RPARPAR peptide binding to NRP-1. 360,000 tested, 0.85% active;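 active = inhibition or corrected inhibition above about 18%, plus a signal ratio from 0.5 to 1.5, limit read from the data, passing the limit was not always enough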
Target sequence (O14786 whole entry, looked up): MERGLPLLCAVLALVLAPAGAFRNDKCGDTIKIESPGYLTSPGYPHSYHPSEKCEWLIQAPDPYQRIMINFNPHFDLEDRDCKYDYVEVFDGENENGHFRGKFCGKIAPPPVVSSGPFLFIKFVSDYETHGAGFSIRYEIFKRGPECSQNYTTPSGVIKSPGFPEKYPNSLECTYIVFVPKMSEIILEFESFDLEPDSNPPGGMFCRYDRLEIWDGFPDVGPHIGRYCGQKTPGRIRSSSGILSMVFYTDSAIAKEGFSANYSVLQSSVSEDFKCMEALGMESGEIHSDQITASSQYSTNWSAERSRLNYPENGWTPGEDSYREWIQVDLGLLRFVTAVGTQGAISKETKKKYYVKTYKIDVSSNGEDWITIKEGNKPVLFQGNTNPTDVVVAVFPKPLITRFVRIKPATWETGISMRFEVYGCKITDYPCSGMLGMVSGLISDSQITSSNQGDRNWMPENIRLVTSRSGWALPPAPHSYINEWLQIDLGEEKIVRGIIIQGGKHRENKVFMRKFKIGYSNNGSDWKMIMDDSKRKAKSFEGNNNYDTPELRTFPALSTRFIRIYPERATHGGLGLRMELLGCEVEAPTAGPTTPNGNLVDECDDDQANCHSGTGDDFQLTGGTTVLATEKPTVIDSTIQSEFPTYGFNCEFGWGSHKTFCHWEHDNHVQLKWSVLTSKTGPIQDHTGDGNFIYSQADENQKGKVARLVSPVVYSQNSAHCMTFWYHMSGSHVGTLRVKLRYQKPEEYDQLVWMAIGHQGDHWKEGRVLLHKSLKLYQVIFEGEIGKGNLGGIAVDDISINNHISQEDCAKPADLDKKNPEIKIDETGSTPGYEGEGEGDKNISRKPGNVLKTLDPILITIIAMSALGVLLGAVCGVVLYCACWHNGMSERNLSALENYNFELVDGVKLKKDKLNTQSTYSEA
Arr AP2 CP1 – inhibitors of arrestin peptide binding to AP2, confirmation, biochemical, cherry pick 1, flow cytometry beads. shares compounds with Arrestin-AP2 inh. GST-AP2 beads, FITC arrestin peptide binding; GST-fused beta2-adaptin appendage, R879A mutant. inhibition, % at 10 µM. 1,300 tested, 2% active. AID 504908, 2011;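 active = inhibition above a set limit, roughly 3 SD of non-fluorescent compound noise, cut at about 38% in these data; inactive = inhibition at or below that limit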;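 also: loss of bead fluorescence from 50 nM FITC arrestin peptide bound to appendage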
GST-FITC bead – GST-fluorescein capture on glutathione beads, confirmation, artefact control for arrestin-AP2 inhibitor project, biochemical, cherry pick 1, flow cytometry. shares compounds with Arrestin-AP2 inh. GST-fluorescein binding to GSH beads, fluorescence, counter-screen. inhibition, % at 10 µM. 1,300 tested, 2% active. AID 588338, 2011;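 active = inhibition above 50%, about 3 SD of the inhibition seen with non-fluorescent compounds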;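 also: fluorescein maleimide labelled GST captured on 4 micron glutathione beads; higher means more loss of bead fluorescence from quenching or blocked binding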
A number is an active result; 0 = inactive; - = no result given.

SMILES	CaV13 FRET inh	ADAM10 inh	ADAM17 inh	FAS TE block	Arrestin-AP2 inh	NRP1-CendR mod	Arr AP2 CP1	GST-FITC bead
COC(=O)C1=C(C)N(C)C(=NCC2CC2)NC1c1cccc(F)c1 (stereo not given)	0	0	0	-	-	-	-	-
CCn1c(=O)n(CC)c2cc(N3CCCC3)c(NC(=O)c3ccc(C)cc3)cc21	0	0	0	0	0	0	0	-
CCOC(=O)C1=C(COC(=O)C(CC)Oc2ccccc2)NC(=O)NC1C (stereo not given)	0	0	0	0	0	0	0	0
CCn1c(CC(=O)Nc2ccc(OC)cc2)nnc1SCC(=O)N1CCOCC1	0	0	0	0	66	0	0	0
COc1ccccc1-n1c(SCC(=O)NC2CC2)nc2ccccc2c1=O	0	0	0	0	60	0	0	0
CCOC(=O)C1=C(COC(=O)C(CC)c2ccccc2)NC(=O)NC1C (stereo not given)	0	0	0	0	67	0	0	0
COc1ccc(-c2cc(NC(=O)Cc3c(C)[nH]c4ccccc34)ccc2Nc2cccnc2)cc1OC	-	0	0	-	-	-	-	-
O=C(c1ccc(C(F)(F)F)cc1)N1CCC(=O)N([C@H](COCc2ccc(Cl)cc2)Cc2ccccc2)CC1	0	0	0	0	-	0	-	-
CCCCOC(=O)Nc1ccc(C(=O)OCCC)cc1	0	0	0	0	0	0	-	-
CCOC(=O)/C=c1\s/c(=C(\C#N)C(=O)NC)n(-c2ccccc2)c1=O	0	0	0	0	0	0	-	-
Cc1ccc(NC(=O)c2cccnc2)cc1S(=O)(=O)N1CCOCC1	0	0	0	0	0	0	0	0
O=C(CCCCCNC(=O)c1ccccc1)N/N=C/c1ccc(O)cc1O	0	0	0	0	60	0	0	0
Cc1cc(C)cc(NC(=O)c2cccc3c2C(=O)N(C2CCCCC2)C3)c1	-	-	-	0	62	0	0	0
CCCN1C(=O)c2[nH]nc(-c3ccccc3)c2C1c1ccc(Br)cc1 (stereo not given)	0	0	0	-	-	-	-	-
O=C(O)c1cc2nc(-c3ccccc3)cc(-c3ccccc3)n2n1	0	0	0	0	68	0	0	0
CN1C(=O)NC(c2ccc(O)cc2)C2=C1CN(c1cccc3ccccc13)C2=O (stereo not given)	0	0	0	0	0	0	0	0
CC(C)C[C@@H](CN)NC(=O)c1nc[nH]c1C(=O)N[C@@H](C)C(=O)CNC[C@H](C)NC(=O)c1nc[nH]c1C(=O)N[C@@H](CC(C)C)C(=O)O	0	0	0	0	0	0	-	-
COC(=O)c1nc2ccc(N3CCOCC3)cc2c(C)c1C(=O)OC	0	0	0	0	57	0	0	0
Cc1c(C(=O)NC(C)C)oc2c1-c1[nH]ncc1CC2	0	0	0	0	104	0	0	0
CCCCCCN1C=C/C(=C\C=C(C#N)C#N)c2ccccc21	0	0	0	0	75	0	0	0
O=C(Nc1cnc2ccccc2c1)C1COc2ccccc2O1 (stereo not given)	0	0	0	0	69.4	0	0	0
O=C(CCn1nc(-c2ccc(Cl)cc2)ccc1=O)NCc1ccccn1	-	0	0	0	79.0	0	0	0
Cc1nc(OCC(=O)c2ccc(Cl)cc2)c(C#N)c2c1COC(C)(C)C2	-	0	0	0	91	0	0	0
Cc1c(NC(=O)c2ccc(N(C)S(=O)(=O)c3ccccc3)cc2)c(=O)n(-c2ccccc2)n1C	0	0	0	0	54	0	0	0
CC(C)c1cc(C(C)C)c(S(=O)(=O)N2CCC(C(=O)NCC3COCCO3)CC2)c(C(C)C)c1 (stereo not given)	-	0	0	-	-	-	-	-
SMILES	CaV13 FRET inh	ADAM10 inh	ADAM17 inh	FAS TE block	Arrestin-AP2 inh	NRP1-CendR mod	Arr AP2 CP1	GST-FITC bead
CCNC(=S)/N=C(\N)Nc1nc(C)c2cc(C)ccc2n1	0	0	0	0	64	0	0	0
O=C(Nc1ccc(Cl)cc1)N1CCSC1=NCc1ccccc1	0	0	0	0	0	0	-	-
COc1cccc(COC(=O)CSCC(=O)Nc2ccc(C)cc2)c1OC	0	0	0	0	-	0	-	-
O=C1CCCC(O)=C1Sc1ccccc1C(=O)O	0	0	0	0	74	0	0	0
O=Cc1ccc([B-](F)(F)F)o1	0	0	0	-	-	-	-	-
O=C(Nc1cccc(C(F)(F)F)c1)O[C@@H]1CC[C@@]23CCCN2C(=O)CCC[C@H]3C1	-	0	0	-	-	-	-	-
O=C(COC(=O)c1ccccc1O)NCCc1c[nH]c2ccccc12	0	0	0	0	0	0	-	-
COc1cc(C2Nc3cccc4cccc(c34)N2)cc(OC)c1O	0	0	0	0	56	0	0	0
CC(C)Cn1c(N)c(C(=O)COC(=O)c2c(F)cccc2F)c(=O)n(C)c1=O	0	0	0	0	0	0	-	-
Cc1nc2c(OCCOc3ccccc3)cccn2c1N(C)C(=O)CCC1CCCC1	0	0	0	0	-	0	-	-
CC12CCC(=O)N1C(C(=O)N1CCN(S(=O)(=O)c3cccc(C(F)(F)F)c3)CC1)CS2 (stereo not given)	0	0	0	0	57	0	0	0
C[C@H](O)[C@@H]1CN2CCc3c([nH]c4ccc(-c5ccc6c(c5)OCO6)cc34)[C@@H]2C[C@@H]1N(C)C(=O)NC1CCCCC1	0	0	0	0	-	0	-	-
COc1cc(OC)cc(C(=O)Nc2nc3ccc(S(C)(=O)=O)cc3s2)c1	0	0	0	0	104	0	0	0
COc1ccc(-c2nc(CS(=O)CC(=O)NC3CCC(C)CC3)c(C)o2)cc1OC (stereo not given)	0	0	0	0	54	0	0	0
COc1ccc(C(=O)Nc2ccccc2C(=O)N2CCOCC2)cc1Br	-	0	0	0	0	0	-	-
CCCn1nc2cc(C(=O)NCc3ccc(C)cc3)ccc2c1OC	0	0	0	0	0	0	-	-
CCn1ncc(Cl)c1C(=O)Nc1cc([N+](=O)[O-])ccc1OC	0	0	0	0	106	0	0	0
